Experimental data from ChEMBL document CHEMBL3407394, “Synthesis and in vitro anticancer activity evaluation of novel bioreversible phosphate inositol derivatives” (Eur J Med Chem, 2015).

How the values were obtained:
[1] = Cytotoxicity against human MCF10A cells assessed as growth inhibition at 10 ug/ml after 72 hrs by MTT assay; format: cell-based, MCF-10A; settings: read-out: GI
Method in brief: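 MCF10A cells in DMEM/F12 plus 5% horse serum, about 1000 per well, were incubated 12 h, then treated at one final well concentration diluted in DMEM (0.5% DMSO) for 72 h, 37 °C, 5% CO2. Viability was by MTT: 4 h in fresh medium, formazan dissolved in DMSO, absorbance at 570 nm, normalized to vehicle controls. Cisplatin in 1% NaCl, pH 7, was the positive control.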

[2] = system: HeLa; test: Cytotoxicity against human HeLa cells assessed as growth inhibition at 10 ug/ml after 72 hrs by MTT assay; format: functional; settings: read-out: GI
Method in brief: (§1)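 Single-concentration screen in A549, HeLa or MDA-MB-231 cells cultured in DMEM, 10% FBS, 1% penicillin/streptomycin. About 1000 cells/well were preincubated 12 h, and compound diluted in DMEM to the final well concentration (0.5% DMSO) for 72 h at 37 °C, 5% CO2. Readout was MTT 4 h, DMSO-solubilized formazan, OD570, with inhibition relative to DMSO vehicle. Cisplatin in 1% NaCl (pH 7) served as positive control.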

[3] = system: MDA-MB-231; test: Cytotoxicity against human MDA-MB-231 cells assessed as growth inhibition at 10 ug/ml after 72 hrs by MTT assay; format: functional; settings: MDA-MB-231, 72 h, read-out: GI; method in brief: as §1
[4] = system: A549; test: Cytotoxicity against human A549 cells assessed as growth inhibition at 10 ug/ml after 72 hrs by MTT assay; format: functional; settings: A549, 72 h, read-out: GI; method in brief: as §1

Row | Structure (SMILES) | inhibition at 72 h, 10 ug/ml [1] [%] | inhibition of growth at 10 µg/mL [2] [%] | inhibition of growth at 10 µg/mL [3] [%] | inhibition of growth at 10 µg/mL [4] [%]
1 | CC(=O)Oc1ccc(COP(=O)(OCc2ccc(OC(C)=O)cc2)O[C@@H]2[C@@H](OCc3ccccc3)[C@H](OCc3ccccc3)[C@@H](OCc3ccccc3)[C@H](OCc3ccccc3)[C@@H]2OP(=O)(OCc2ccc(OC(C)=O)cc2)OCc2ccc(OC(C)=O)cc2)cc1 | 42.3 | 15.8 | -17.2 | 14.9
2 | C#CCO[C@@H]1[C@@H](OCc2ccccc2)[C@H](OP(=O)(OCc2ccc(OC(C)=O)cc2)OCc2ccc(OC(C)=O)cc2)[C@H](OCc2ccccc2)[C@H](OP(=O)(OCc2ccc(OC(C)=O)cc2)OCc2ccc(OC(C)=O)cc2)[C@H]1OCc1ccccc1 | 38.6 | 100 | 8.7 | 9.9
3 | CC(=O)Oc1ccc(COP(=O)(OCc2ccc(OC(C)=O)cc2)O[C@H]2[C@H](OCc3ccccc3)[C@@H](OP(=O)(OCc3ccc(OC(C)=O)cc3)OCc3ccc(OC(C)=O)cc3)[C@H](OCc3ccccc3)[C@@H](OP(=O)(OCc3ccc(OC(C)=O)cc3)OCc3ccc(OC(C)=O)cc3)[C@H]2OCc2ccccc2)cc1 | 34.9 | 69.3 | -22.3 | 12.8
4 | CC(=O)Oc1ccc(COP(=O)(OCc2ccc(OC(C)=O)cc2)O[C@H]2[C@H](OCc3ccccc3)[C@@H](OCc3ccccc3)[C@@H](OP(=O)(OCc3ccc(OC(C)=O)cc3)OCc3ccc(OC(C)=O)cc3)[C@@H](OP(=O)(OCc3ccc(OC(C)=O)cc3)OCc3ccc(OC(C)=O)cc3)[C@@H]2OCc2ccccc2)cc1 | 15.6 | -6.2 | -2.1 | -1.2
5 | CC(=O)Oc1ccc(COP(=O)(OCc2ccc(OC(C)=O)cc2)O[C@@H]2[C@@H](OCc3ccccc3)[C@@H](OCc3ccccc3)[C@@H](OP(=O)(OCc3ccc(OC(C)=O)cc3)OCc3ccc(OC(C)=O)cc3)[C@H](OP(=O)(OCc3ccc(OC(C)=O)cc3)OCc3ccc(OC(C)=O)cc3)[C@H]2OCc2ccccc2)cc1 | 9.2 | 80 | 21.3 | 7.8
6 | CC(=O)Oc1ccc(COP(=O)(OCc2ccc(OC(C)=O)cc2)O[C@@H]2[C@H](OCc3ccccc3)[C@H](OCc3ccccc3)[C@@H](OP(=O)(OCc3ccc(OC(C)=O)cc3)OCc3ccc(OC(C)=O)cc3)[C@H](OP(=O)(OCc3ccc(OC(C)=O)cc3)OCc3ccc(OC(C)=O)cc3)[C@H]2OCc2ccccc2)cc1 | 37.4 | 84.5 | 11 | 6.4
7 | CC(=O)Oc1ccc(COP(=O)(OCc2ccc(OC(C)=O)cc2)O[C@H]2[C@H](OP(=O)(OCc3ccc(OC(C)=O)cc3)OCc3ccc(OC(C)=O)cc3)[C@@H](OCc3ccccc3)[C@H](OCc3ccccc3)[C@H](OCc3ccccc3)[C@@H]2OP(=O)(OCc2ccc(OC(C)=O)cc2)OCc2ccc(OC(C)=O)cc2)cc1 | 45.1 | 49.5 | 19.2 | 4.7
8 | CC(=O)Oc1ccc(COP(=O)(OCc2ccc(OC(C)=O)cc2)O[C@@H]2[C@@H](OCc3ccccc3)[C@H](OCc3ccccc3)[C@@H](OP(=O)(OCc3ccc(OC(C)=O)cc3)OCc3ccc(OC(C)=O)cc3)[C@@H](OP(=O)(OCc3ccc(OC(C)=O)cc3)OCc3ccc(OC(C)=O)cc3)[C@H]2OCc2ccccc2)cc1 | 5.1 | -1.2 | -11 | 9.1
